Assay results reported in ChEMBL document CHEMBL1123250, “Chloroalanyl antibiotic peptides: antagonism of their antimicrobial effects by L-alanine and L-alanyl peptides in gram-negative bacteria” (1986).
≈ marks a conversion by molar mass, not a printed value. Where “and” joins values, the source holds several entries; their conditions need not be identical. Identical values can stand only once.

What was measured:
Shigella flexneri [1] = assay: Compound was tested for antibacterial activity at a concentration of 500 ug/mL against Shigella flexneri; type: functional
In short: (§1)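 Agar dilution in defined peptide susceptibility agar with L-Ala or L-Ala-L-Ala added at 25, 50, 100 or 500 µg/mL, and peptide in serial 2-fold dilutions. Inocula were grown overnight in the liquid susceptibility medium and diluted to about 1 x 10^7 cfu/mL, then replicator-spotted. Plates were incubated overnight at 37 °C. MIC was the lowest concentration allowing fewer than 10 colonies at 16-18 h.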

Shigella flexneri [2] = assay: (§2) Compound was tested for antibacterial activity at a concentration of 25 ug/mL against Shigella flexneri; type: functional; in short: as §1
[3] = target: Alanine racemase, biosynthetic (Escherichia coli K-12) (UniProt P0A6B4); assay: (§3) Compound was tested for enzyme activity at a concentration of 100 ug/mL against alanine racemase; per mg of protein
In short: (§4)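 E. coli JSR-0 was grown at 37 °C in Davis-Mingioli medium with Met and Pro (50 µg/mL each) and Leu, Ile and Val (100 µg/mL each), plus 5% sucrose or 500 µg/mL L-Ala. Agent was added at about 100 Klett units, with 30 min more shaking. Cells were washed in phosphate/EDTA/PLP buffer pH 8.0 and sonicated. D→L racemase was coupled to L-alanine dehydrogenase (10 mM D-Ala, 5 mM NAD+, CHES pH 9.0, 37 °C), reading NADH at 340 nm.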

Klebsiella aerogenes [4] = assay: Compound was tested for antibacterial activity at a concentration of 50 ug/mL against Enterobacter aerogenes; type: functional; in short: as §1
[5] = target: Alanine racemase, biosynthetic (Escherichia coli K-12) (UniProt P0A6B4); assay: as §3; in short: as §4; remark: listed apart in the source
Escherichia coli [6] = assay: (§5) Compound was tested for antibacterial activity at a concentration of 25 ug/mL against Escherichia coli JSR-O; type: functional; in short: as §1
Escherichia coli [7] = assay: Compound was tested for antibacterial activity at a concentration of 50 ug/mL against Escherichia coli JSR-O; type: functional; in short: as §1
Staphylococcus aureus [8] = assay: (§6) Compound was tested for antibacterial activity at a concentration of 25 ug/mL against Staphylococcus aureus; type: functional; in short: as §1
Enterococcus faecalis [9] = assay: (§7) Compound was tested for antibacterial activity at a concentration of 25 ug/mL against Streptococcus faecalis; type: functional; in short: as §1
Escherichia coli [10] = assay: Compound was tested for antibacterial activity at a concentration of 50 ug/mL against Escherichia coli ATCC; type: functional; in short: as §1
Klebsiella aerogenes [11] = assay: Compound was tested for antibacterial activity at a concentration of 500 ug/mL against Enterobacter aerogenes; type: functional; in short: as §1
Shigella flexneri [12] = assay: Compound was tested for antibacterial activity against Shigella flexneri at a concentration of 25 ug/mL; type: functional; in short: as §1
Klebsiella aerogenes [13] = assay: Compound was tested for antibacterial activity against Enterobacter aerogenes at a concentration of 25 ug/mL; type: functional; in short: as §1
Escherichia coli [14] = assay: Compound was tested for antibacterial activity against Escherichia coli JSR-O at a concentration of 25 ug/mL; type: functional; in short: as §1
Streptococcus pyogenes = assay: Compound was tested for antibacterial activity against Streptococcus pyogenes; type: functional
In short: (§8)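 Inoculum made from colonies grown overnight on chocolate or blood agar, resuspended in liquid medium to 10' cfu/mL. Applied by Steers replicator to serial 2-fold peptide dilutions. Incubated overnight at 37 °C under 7% CO2. MIC = lowest concentration giving fewer than 10 colonies at 16-18 h.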

Enterococcus faecalis [15] = assay: Compound was tested for antibacterial activity at a concentration of 100 ug/mL against Streptococcus faecalis; type: functional; in short: as §1
[16] = test system: Staphylococcus epidermidis; assay: (§9) Compound was tested for antibacterial activity at a concentration of 25 ug/mL against Staphylococcus epidermidis; type: functional; in short: as §1
Enterobacter cloacae [17] = assay: Compound was tested for antibacterial activity at a concentration of 50 ug/mL against Enterobacter cloacae; type: functional; in short: as §1
Enterobacter cloacae [18] = assay: Compound was tested for antibacterial activity at a concentration of 500 ug/mL against Enterobacter cloacae; type: functional; in short: as §1
Shigella flexneri [19] = assay: as §2; type: functional; in short: as §1; remark: listed apart in the source
Klebsiella aerogenes [20] = assay: (§10) Compound was tested for antibacterial activity at a concentration of 25 ug/mL against Enterobacter aerogenes; type: functional; in short: as §1
Shigella flexneri [21] = assay: Compound was tested for antibacterial activity against Shigella flexneri; type: functional
In short: (§11)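 Agar dilution MIC on defined peptide susceptibility agar. Inoculum made by growing overnight in liquid peptide susceptibility medium, then diluting to about 1 × 10^7 cfu/mL. Applied by Steers replicator to plates carrying serial 2-fold peptide dilutions. Incubated overnight at 37 °C. MIC = lowest concentration allowing growth of fewer than 10 colonies after 16-18 h.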

Staphylococcus aureus [22] = assay: (§12) Compound was tested for antibacterial activity against Staphylococcus aureus at a concentration of 25 ug/mL; type: functional; in short: as §1
[23] = test system: Staphylococcus epidermidis; assay: as §12; type: functional; in short: as §1
[24] = test system: Staphylococcus epidermidis; assay: Compound was tested for antibacterial activity at a concentration of 50 ug/mL against Staphylococcus epidermidis; type: functional; in short: as §1
Klebsiella aerogenes [25] = assay: as §10; type: functional; in short: as §1; remark: listed apart in the source
Escherichia coli [26] = assay: (§13) Compound was tested for antibacterial activity at a concentration of 25 ug/mL against Escherichia coli ATCC; type: functional; in short: as §1
Escherichia coli [27] = assay: Compound was tested for enzyme activity at a concentration of 100 ug/mL against transaminase B; per mg of protein
In short: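 E. coli JSR-0 was grown at 37 °C in supplemented Davis-Mingioli medium (Met and Pro; Leu, Ile and Val), with sucrose or L-Ala in some cultures. Agent was added at about 100 Klett units and cells harvested after 30 min. The sonicated homogenate was run with Tris pH 7.8, pyridoxal phosphate and α-ketoglutarate; L-valine started transamination at 37 °C. Timed aliquots were derivatised with 2,4-DNPH, and α-ketoisovalerate hydrazone was read at A430 against a standard curve.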

Staphylococcus aureus [28] = assay: Compound was tested for antibacterial activity at a concentration of 50 ug/mL against Staphylococcus aureus; type: functional; in short: as §1
Escherichia coli [29] = assay: Compound was tested for antibacterial activity at a concentration of 500 ug/mL against Escherichia coli ATCC; type: functional; in short: as §1
Escherichia coli [30] = assay: Compound was tested for antibacterial activity against Escherichia coli; type: functional; in short: as §11
Escherichia coli [31] = assay: Compound was tested for antibacterial activity at a concentration of 500 ug/mL against Escherichia coli JSR-O; type: functional; in short: as §1
Enterococcus faecalis [32] = assay: Compound was tested for antibacterial activity at a concentration of 500 ug/mL against Streptococcus faecalis; type: functional; in short: as §1
[33] = test system: Staphylococcus epidermidis; assay: as §9; type: functional; in short: as §1; remark: listed apart in the source
Shigella flexneri [34] = assay: Compound was tested for antibacterial activity at a concentration of 50 ug/mL against Shigella flexneri; type: functional; in short: as §1
Escherichia coli [35] = assay: as §13; type: functional; in short: as §1; remark: listed apart in the source
Enterococcus faecalis [36] = assay: as §7; type: functional; in short: as §1; remark: listed apart in the source
Staphylococcus aureus [37] = assay: as §6; type: functional; in short: as §1; remark: listed apart in the source
Enterobacter cloacae [38] = assay: Compound was tested for antibacterial activity at a concentration of 25 ug/mL against Enterobacter cloacae; type: functional; in short: as §1
Escherichia coli [39] = assay: as §5; type: functional; in short: as §1; remark: listed apart in the source
Escherichia coli [40] = assay: Compound was tested for antibacterial activity at a concentration of 100 ug/mL against Escherichia coli JSR-O; type: functional; in short: as §1
Enterococcus faecalis [41] = assay: Compound was tested for antibacterial activity against Streptococcus faecalis at a concentration of 25 ug/mL; type: functional; in short: as §1
Streptococcus agalactiae = assay: Compound was tested for antibacterial activity against Streptococcus agalactiae; type: functional; in short: as §8
Enterococcus faecalis [42] = assay: Compound was tested for antibacterial activity at a concentration of 50 ug/mL against Streptococcus faecalis; type: functional; in short: as §1

Chain of Alanine racemase, biosynthetic (Escherichia coli K-12) (P0A6B4 whole entry): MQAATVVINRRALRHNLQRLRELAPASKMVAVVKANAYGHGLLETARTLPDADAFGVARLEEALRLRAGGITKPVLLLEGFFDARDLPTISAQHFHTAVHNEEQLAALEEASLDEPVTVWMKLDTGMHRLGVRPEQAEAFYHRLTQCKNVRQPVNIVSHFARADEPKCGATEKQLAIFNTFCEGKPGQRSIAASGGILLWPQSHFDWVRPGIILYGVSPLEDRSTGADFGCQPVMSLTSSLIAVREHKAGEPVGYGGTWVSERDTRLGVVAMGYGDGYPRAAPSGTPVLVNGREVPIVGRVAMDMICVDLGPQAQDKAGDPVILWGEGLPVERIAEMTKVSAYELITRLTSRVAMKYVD

Q: For `N[C@@H](CCl)C(=O)N[C@@H](CCl)C(=O)O`, which MIC (Shigella flexneri [1]) is on record?
A: > 100 µg/mL

Q: What about the MIC (Shigella flexneri [2]) of the same compound?
A: 3.12 µg/mL (≈ 13.6 µM)

Q: What about the Activity [3] of the same compound?
A: 0.85 µM/min

Q: What about the MIC (Klebsiella aerogenes [4]) of the same compound?
A: > 100 µg/mL

Q: What about the Activity [5] of the same compound?
A: 0.19 µM/min

Q: And the MIC (Escherichia coli [6])?
A: > 100 µg/mL

Q: And the MIC (Escherichia coli [7])?
A: > 100 µg/mL

Q: And the MIC (Staphylococcus aureus [8])?
A: 0.05 µg/mL (≈ 0.218 µM)

Q: What about the MIC (Enterococcus faecalis [9]) of the same compound?
A: > 100 µg/mL

Q: And the MIC (Escherichia coli [10])?
A: > 100 µg/mL

Q: And the MIC (Klebsiella aerogenes [11])?
A: > 100 µg/mL

Q: And the MIC (Shigella flexneri [12])?
A: 1.56 µg/mL (≈ 6.81 µM)

Q: What about the MIC (Klebsiella aerogenes [13]) of the same compound?
A: 6.25 µg/mL (≈ 27.3 µM)

Q: And the MIC (Escherichia coli [14])?
A: 3.12 µg/mL (≈ 13.6 µM)

Q: What about the MIC (Streptococcus pyogenes) of the same compound?
A: 3.12 µg/mL (≈ 13.6 µM)

Q: What about the MIC (Enterococcus faecalis [15]) of the same compound?
A: > 100 µg/mL

Q: And the MIC [16]?
A: 0.39 µg/mL (≈ 1.7 µM)

Q: And the MIC (Enterobacter cloacae [17])?
A: > 100 µg/mL

Q: What about the MIC (Enterobacter cloacae [18]) of the same compound?
A: > 100 µg/mL

Q: And the MIC (Shigella flexneri [19])?
A: > 100 µg/mL

Q: And the MIC (Klebsiella aerogenes [20])?
A: 12.5 µg/mL (≈ 54.6 µM)

Q: What about the MIC (Shigella flexneri [21]) of the same compound?
A: 3.25 µg/mL (≈ 14.2 µM)

Q: What about the MIC (Staphylococcus aureus [22]) of the same compound?
A: 0.05 µg/mL (≈ 0.218 µM)

Q: And the MIC [23]?
A: 0.05 µg/mL (≈ 0.218 µM)

Q: What about the MIC [24] of the same compound?
A: 6.25 µg/mL (≈ 27.3 µM)

Q: What about the MIC (Klebsiella aerogenes [25]) of the same compound?
A: > 100 µg/mL

Q: What about the MIC (Escherichia coli [26]) of the same compound?
A: > 100 µg/mL

Q: What about the Activity (Escherichia coli [27]) of the same compound?
A: 0.13 µM/min and 0.11 µM/min

Q: What about the MIC (Staphylococcus aureus [28]) of the same compound?
A: 6.25 µg/mL (≈ 27.3 µM)

Q: What about the MIC (Escherichia coli [29]) of the same compound?
A: > 100 µg/mL

Q: What about the MIC (Escherichia coli [30]) of the same compound?
A: 12.5 µg/mL (≈ 54.6 µM)

Q: What about the MIC (Escherichia coli [31]) of the same compound?
A: > 100 µg/mL

Q: And the MIC (Enterococcus faecalis [32])?
A: > 100 µg/mL

Q: What about the MIC [33] of the same compound?
A: 0.05 µg/mL (≈ 0.218 µM)

Q: And the MIC (Shigella flexneri [34])?
A: > 100 µg/mL

Q: What about the MIC (Escherichia coli [35]) of the same compound?
A: 3.12 µg/mL (≈ 13.6 µM)

Q: And the MIC (Enterococcus faecalis [36])?
A: > 100 µg/mL

Q: And the MIC (Staphylococcus aureus [37])?
A: 0.39 µg/mL (≈ 1.7 µM)

Q: What about the MIC (Enterobacter cloacae [38]) of the same compound?
A: > 100 µg/mL

Q: And the MIC (Escherichia coli [39])?
A: 6.25 µg/mL (≈ 27.3 µM)

Q: And the MIC (Escherichia coli [40])?
A: >100 µg/mL

Q: And the MIC (Escherichia coli [40]; Escherichia coli, read-out: MIC)?
A: 50 µg/mL (≈ 218 µM)

Q: And the MIC (Enterococcus faecalis [41])?
A: > 100 µg/mL

Q: What about the MIC (Streptococcus agalactiae) of the same compound?
A: 1.56 µg/mL (≈ 6.81 µM)

Q: What about the MIC (Enterococcus faecalis [42]) of the same compound?
A: > 100 µg/mL
